The values below come from ChEMBL document CHEMBL4346736, “Anti-proliferative activity and structure-activity relationship of honokiol derivatives” (Bioorg Med Chem, 2019).

Structures are written as SMILES.

Data set [1] deals with HepG2. Nature of the data set: Antiproliferative activity against human HepG2 cells after 72 hrs by MTT assay. The class given is functional, cell-based. The note with it: HepG2, 72 h. On the technique in general: Tetrazolium assays rely on reduction of a dye to a coloured formazan, in cell work by metabolically active cells.
Data set [2] can be described thus: Partition coefficient, log P of the compound. The note with it: octanol/water. The class given is physicochemical.
In another data set the test system is NCI-H1975. Nature of the data set: Antiproliferative activity against human NCI-H1975 cells after 72 hrs by MTT assay. The note with it: NCI-H1975, 72 h. The class given is functional, cell-based.
Another data set concerns HCT-116. In words: Antiproliferative activity against human HCT116 cells after 72 hrs by MTT assay. The class given is functional, cell-based. The note with it: HCT-116, 72 h.
For data set [3], the system named is A549. Nature of the data set: Antiproliferative activity against human A549 cells after 48 hrs by MTT assay. The note with it: A549, 48 h. The data set is classed as functional, cell-based. Summed up:
(§1)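 Cells from the Institute of Cell Biology, CAS (Shanghai), grown in RPMI-1640 with 10% FBS and 100 U/mL penicillin-streptomycin at 37 °C under 5% CO2. Cells were exposed to compounds for 48 h, and viability was read by MTT (or MTS). IC50, the concentration giving 50% inhibition, was calculated by the Logit method. Data are representative of 3 independent experiments.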

A short description of data set [4]: Selectivity index, ratio of IC50 for HUVEC to IC50 for human K562 cells. The data set is classed as toxicity. The note with it: HUVEC versus K562 cells, read-out: Ratio IC50. In outline:
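K562 tumor cells and HUVEC grown in RPMI-1640 with 10% FBS and penicillin-streptomycin at 37 °C under 5% CO2. Viability was read by MTT or MTS assay, with tumor cells exposed to compounds for 48 h. IC50 values came from the Logit method across 3 independent experiments. The index is HUVEC IC50 divided by K562 IC50.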

A further data set has as its system HUVEC. In words: Antiproliferative activity against human HUVEC cells after 48 hrs by MTT assay. The data set is classed as cell-based. Summed up:
as §1

Data set [5] concerns HepG2. Nature of the data set: Antiproliferative activity against human HepG2 cells after 48 hrs by MTT assay. The data set is classed as functional, cell-based. The note with it: HepG2, 48 h. Summed up:
as §1

Data set [6] has as its system K562. Nature of the data set: Antiproliferative activity against human K562 cells after 48 hrs by MTT assay. The data set is classed as functional, cell-based. The note with it: K562, 48 h. In outline:
as §1

For data set [7], the system named is K562. In words: Antiproliferative activity against human K562 cells by MTT assay. The class given is functional, cell-based. Summed up: as §1
The subject of data set [8] is A549. Nature of the data set: Antiproliferative activity against human A549 cells by MTT assay. The data set is classed as functional, cell-based. Summed up: as §1
Data set [9] can be described thus: Antiproliferative activity against human SPCA1 cells by MTT assay. The data set is classed as functional, cell-based.
Data set [10] relates to A549. In words: Antiproliferative activity against human A549 cells after 24 hrs by MTT assay. The data set is classed as functional, cell-based. The note with it: A549, 24 h.
A short description of data set [11]: Antiproliferative activity against human SPCA1 cells after 24 hrs by MTT assay. The data set is classed as functional, cell-based. The note with it: SPCA1, 24 h.
Another data set concerns A2780. Nature of the data set: Antiproliferative activity against human A2780 cells after 24 hrs by MTT assay. The class given is functional, cell-based. The note with it: A2780, 24 h.
The test system of data set [12] is K562. In words: Antiproliferative activity against human K562 cells after 24 hrs by MTT assay. The class given is functional, cell-based. The note with it: K562, 24 h.
The nature of data set [13]: Antiproliferative activity against […] cells after 24 hrs by MTT assay. The class given is functional, cell-based. The note with it: LL/2, 24 h.
Data set [14] has as its system HepG2. Nature of the data set: Antiproliferative activity against human HepG2 cells after 24 hrs by MTT assay. The class given is functional, cell-based. The note with it: HepG2, 24 h.
A short description of data set [15]: Antiproliferative activity against mouse C26 cells. The data set is classed as functional, cell-based.
Another data set deals with HeLa. Nature of the data set: Antiproliferative activity against human HeLa cells. The class given is functional, cell-based.

Usually IC50 stands for the concentration needed to halve the response being measured. Broadly, the logP is a log measure of how a compound divides between an organic and an aqueous phase. With `C=CCc1ccc(O)c(-c2ccc(O)c(CC(O)COC)c2)c1` (configuration not stated), the IC50 with HepG2 [1], with NCI-H1975 and in the data set on HCT-116 was over 40 µM in each case. This molecule also had a logP in [2] of 3.7.
For the molecule `O=Cc1ccc(O)c(-c2ccc(O)c(CC3CO3)c2)c1` (configuration not stated), the IC50 in the data set on HepG2 [1], in the data set on NCI-H1975 and in the data set on HCT-116 was over 40 µM in each case. This molecule also yielded a logP in [2] of 3.16.
Regarding `C=CCc1cc2c(c(-c3cc(CC=C)c4c(c3)NC(=O)CO4)c1)OCC(=O)N2`, the IC50 in the data set with A549 [3] was found to be 37 µM; in the data set with HUVEC it was 82.1 µM; with HepG2 [5] it was 27.4 µM; with K562 [6], 7.08 µM. Also, the selectivity ratio in [4] turned out to be 11.6. Also, the logP in [2] is 3.29.
On to `C=CCc1ccc(O)c(-c2ccc(O)c(/C=C\C)c2)c1`, for which the IC50 with HepG2 [1] was found to be 31.6 µM; in the data set on NCI-H1975 it was 39.8 µM; in the data set on HCT-116, 19.9 µM. The same molecule showed a logP in data set [2] of 5.1.
Take `C=CCc1cc(NC(=O)C=C)c(O)c(-c2cc(CC=C)c(O)c(NC(=O)C=C)c2)c1`: the IC50 in the data set with A549 [3] turned out to be 16.6 µM; in the data set with HUVEC it was 57.8 µM; with HepG2 [5], 19.1 µM; with K562 [6], 5.04 µM. Further, in data set [4], the selectivity ratio was 11.5. The logP in data set [2] is 4.3.
In [2], `C=CCc1cc(C=O)c(O)c(-c2cc(C=O)c(O)c(CC=C)c2)c1` showed a log partition coefficient (logP) of 4.23. For the same molecule, the IC50 in the data set on K562 [7] was 32.6 µM; with A549 [8], over 77.6 µM; in [9] it was 31.4 µM.
Molecule `C=CCc1cc(C=O)c(O)c(-c2ccc(O)c(CC=C)c2)c1` displayed a logP in data set [2] of 4.72. Besides, the IC50 in the data set on K562 [7] is 54.6 µM; in the data set with A549 [8] it was over 85 µM.
As for `C=CCc1ccc(O)c(-c2cc(C=O)c(O)c(CC=C)c2)c1`, the 50% inhibitory concentration (IC50) turned out to be 34.1 µM in the data set on A549 [10]; 19.7 µM with K562 [7]; 37.3 µM in data set [11]; 17.8 µM in the data set with A2780; 11.6 µM in the data set with K562 [12]; 49 µM with A549 [8]. Further, the IC50 in [13] is 31.3 µM; in the data set with HepG2 [14], 20.2 µM; in data set [9] it was 22.8 µM. The molecule also came in with a logP in [2] of 4.51.
As to `C=CCc1ccc(O)c(-c2ccc(O)c(CC=C)c2)c1` [HONOKIOL], in data set [4], the selectivity ratio was 2.2. For the same molecule, the concentration for half-maximal inhibition (IC50) came out at 33.9 µM with HepG2 [1]; 34.1 µM in the data set with A549 [10]; 65.1 µM in data set [15]; 28.4 µM in the data set with K562 [7]; 37.3 µM in data set [11]; 22.1 µM in the data set on K562 [12]. In addition, the IC50 with HeLa stood at 62 µM; with A549 [8], 29.7 µM; in data set [13] it was 65.3 µM; with HepG2 [5], 34.3 µM; in the data set on HepG2 [14], 32.9 µM; in [9], 41.3 µM. Further, the results for the IC50 in the data set with K562 [6] and in the data set with HCT-116 were 23.9 µM and 19.1 µM, respectively. The same molecule yielded a logP in [2] of 5.
